Assay type in all cases: functional
Experiment [1] deals with Mus musculus. Briefly: Effect on serum ALP lavel in ovariectomized mouse at 0.1103 mmol/kg, ip once daily for 4 weeks. The method in brief:
(§1)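 OVX Kuiming mice dosed i.p. daily for 4 weeks in 0.5% CMC. Blood taken retro-orbitally on the day after the last dose, stood 30 min, spun at 3000 g for 20 min, serum stored at -20 °C. Calcium by o-methylphenolphthalein complexone, phosphorus by molybdenum blue, ALP by activity with disodium phenylphosphate substrate.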

The subject of experiment [2] is Mus musculus. Briefly: Effect on serum ALP level in mouse at 0.1103 mmol/kg, ip. The method in brief:
as §1

The test system of experiment [3] is Mus musculus. Briefly: Effect on spleen weight in mouse at 0.055 mmol/kg, ip. The method in brief:
(§2)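 Dose-response in OVX Kuiming mice, i.p. daily for 4 weeks in 0.5% CMC at 11.03, 55.15 or 110.3 × 10-3 mmol/kg. Left femur: length, then defatting, drying at 120 °C for 6 h (dry weight), ashing at 800 °C for 8 h. Ash/dry ratio gives mineral content. Ash Ca and P measured colorimetrically. Liver, lung and spleen weighed directly. n = 12, ANOVA.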

Experiment [4] relates to Mus musculus. Briefly: Effect on spleen weight in mouse at 0.1103 mmol/kg, po. The method in brief:
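Female Kuiming mice (7 weeks old, 30.7 ± 3.1 g) under abdominal OVX, sham group abdominorotomy only. From day 5 after surgery, dosed orally once daily for 4 weeks at 110.3 × 10-3 mmol/kg in 0.5% CMC (0.2 mL), vehicle group CMC alone. Blood drawn retro-orbitally, then left femur and organs removed under pentobarbital (40.0 mg/kg, i.p.).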

Experiment [5] relates to Mus musculus. Briefly: Effect on serum calcium level in ovariectomized mouse at 0.1103 mmol/kg, ip once daily for 4 weeks. In a few lines:
as §1

The test system of experiment [6] is Mus musculus. Briefly: Effect on serum calcium level in mouse at 0.1103 mmol/kg, po. In a few lines:
(§3)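 Oral OVX Kuiming mouse model, dosed daily for 4 weeks at 110.3 × 10-3 mmol/kg in 0.5% CMC. Retro-orbital blood stood 30 min at room temperature and was spun at 3000 g for 20 min. Serum kept at -20 °C. Calcium read by o-methylphenolphthalein complexone, phosphorus by molybdenum blue, ALP by activity on disodium phenylphosphate substrate.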

Experiment [7] has as its system Mus musculus. Briefly: Effect on femur length in recipient mouse at 0.011 mmol/kg, ip. The method in brief: as §2
The subject of experiment [8] is Mus musculus. Briefly: Effect on uterus weight in ovariectomized mouse at 0.1103 mmol/kg, ip once daily for 4 weeks. In a few lines: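 Female Kuiming mice (7 weeks old, 30.7 ± 3.1 g), abdominal OVX under pentobarbital (40.0 mg/kg i.p.). From day 5 after surgery, i.p. injection once daily for 4 weeks, compound in aqueous 0.5% CMC prepared just before use. The day after the last dose, mice were anesthetized and killed, and lungs, livers, spleens and uteri were removed and weighed directly. n = 12, ANOVA, p < 0.05.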

The test system of experiment [9] is Mus musculus. Briefly: Effect on lung weight in mouse at 0.055 mmol/kg, ip. The method in brief: as §2
Experiment [10] deals with Mus musculus. Briefly: Effect on liver weight in ovariectomized mouse at 0.110 mmol/kg, ip once daily for 4 weeks. The method in brief: (§4)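 Female Kuiming mice (7 weeks, 30.7 ± 3.1 g) ovariectomized, sham group abdominorotomy. From day 5, i.p. once daily for 4 weeks at 110.3 × 10-3 mmol/kg in 0.5% CMC. Left femur cleaned, length measured, defatted in chloroform-methanol (2:1, 2 × 3 h), dried 120 °C 6 h for dry weight, ashed 800 °C 8 h. Mineral content = ash/dry weight. Ash dissolved in 6 N HCl and diluted. Ca by o-methylphenolphthalein complexone, P by molybdenum blue. Lungs and livers weighed directly.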

Experiment [11] relates to Mus musculus. Briefly: Effect on phosphorus level in ovariectomized mouse at 0.1103 mmol/kg, ip once daily for 4 weeks. The method in brief:
as §4

Experiment [12] concerns Mus musculus. Briefly: Effect on femur ash weight in ovariectomized mouse at 0.1103 mmol/kg, ip once daily for 4 weeks. In a few lines: as §4
In experiment [13] the test system is Mus musculus. Briefly: Effect on calcium level in mouse femur at 0.011 mmol/kg, ip. In a few lines: as §2
Experiment [14] deals with Mus musculus. Briefly: Effect on serum calcium level in mouse at 0.055 mmol/kg, ip. In a few lines: (§5)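 Dose-response in OVX Kuiming mice, i.p. daily for 4 weeks in 0.5% CMC at 11.03, 55.15 or 110.3 × 10-3 mmol/kg. Serum from retro-orbital blood (3000 g, 20 min). Calcium by o-methylphenolphthalein complexone, phosphorus by molybdenum blue, ALP by activity on disodium phenylphosphate. n = 12, ANOVA.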

Experiment [15] deals with Mus musculus. Briefly: Effect on serum ALP level in mouse at 0.011 mmol/kg, ip. The method in brief: as §5
The subject of experiment [16] is Mus musculus. Briefly: Effect on mineral level in mouse femur at 0.011 mmol/kg, ip. The conditions noted are these: in the assay text read “0.11 mmol/kg” for “0.011 mmol/kg”. The method in brief: as §2
For experiment [17], the system named is Mus musculus. Briefly: Effect on calcium level in mouse femur at 0.055 mmol/kg, ip. The method in brief:
as §2

For experiment [18], the system named is Mus musculus. Briefly: Effect on dry weight of femur in recipient mouse at 0.011 mmol/kg, ip. The method in brief: as §2
The test system of experiment [19] is Mus musculus. Briefly: Effect on serum phosphorous Concentration in mouse at 0.110 mmol/kg, po. The method in brief:
as §3

Experiment [20] deals with Mus musculus. Briefly: Effect on phosphorous level in mouse femur at 0.011 mmol/kg, ip. The following applies: in the assay text read “0.11 mmol/kg” for “0.011 mmol/kg”. In a few lines:
as §2

Where a SMILES comes first, the peptide text is derived from it. The star is where a group is joined. X1 = C[C@]12CC[C@@H]3c4ccc(OCC(=O)*)cc4CC[C@H]3[C@@H]1CCC2O

For `C[C@]12CC[C@@H]3c4ccc(OCC(=O)N[C@@H](CCCNC(=N)N)C(=O)NCC(=O)N[C@@H](CC(=O)O)C(=O)N[C@@H](CO)C(=O)O)cc4CC[C@H]3[C@@H]1CCC2O` (stereo partly drawn) (X1-RGDS-OH), the Activity turned out to be 31.429 U/L in experiment [1]; 31.4 U/L in experiment [2]; 136 mg in [3]; 138 mg in experiment [4]; 2.004 mmol/L in [5]; 2.03 mmol/L in experiment [6]. Also, the Activity in experiment [7] worked out at 1.642 cm; in experiment [8], 42.5 mg; in [9], 167 mg; in experiment [10], 1.377 g; in experiment [11] it was 24.949%; in experiment [12] it was 37 mg. Besides, the Activity in experiment [13] turned out to be 41.5%; in experiment [14], 2.047 mmol/L; in experiment [15], 40.3 U/L; in experiment [17], 52.1%; in experiment [18], 48.8 mg; in experiment [19], 1.6 mmol/L. For the same compound, the Ratio in [16] is recorded as 0.582.

Take `CC(C)[C@H](NC(=O)[C@H](CC(=O)O)NC(=O)CNC(=O)[C@H](CCCNC(=N)N)NC(=O)COc1ccc2c(c1)CC[C@@H]1[C@@H]2CC[C@]2(C)C(O)CC[C@@H]12)C(=O)O` (stereo partly drawn) (X1-RGDV-OH): the Activity came to 30.514 U/L in experiment [1]; 30.5 U/L in experiment [2]; 140 mg in experiment [3]; 134 mg in experiment [4]; 2.003 mmol/L in experiment [5]; 2.04 mmol/L in experiment [6]. Moreover, the Activity in experiment [7] is 1.64 cm; in experiment [8], 50.3 mg; in [9], 179 mg; in experiment [10], 1.363 g; in [11], 24.991%; in experiment [12], 40 mg. For the same compound, the Activity is 42.1% in experiment [13]; 2.084 mmol/L in experiment [14]; 38.5 U/L in experiment [15]; 57.13% in experiment [17]; 50.9 mg in experiment [18]; 1.61 mmol/L in experiment [19]. Besides, the Ratio in experiment [16] is 0.63.

With `C[C@]12CC[C@@H]3c4ccc(OCC(=O)N[C@@H](CCCNC(=N)N)C(=O)NCC(=O)N[C@@H](CC(=O)O)C(=O)N[C@@H](Cc5ccccc5)C(=O)O)cc4CC[C@H]3[C@@H]1CCC2O` (stereo partly drawn) (X1-RGDF-OH), the Activity in experiment [1] is 31.529 U/L; in experiment [2], 31.5 U/L; in experiment [3] it was 123 mg; in experiment [4], 135 mg; in experiment [5], 2.005 mmol/L; in [6] it was 2.04 mmol/L. Also, the Activity in experiment [7] came out at 1.623 cm; in experiment [8] it was 55.4 mg; in experiment [9], 155 mg; in experiment [10], 1.395 g; in experiment [11], 25.46%; in experiment [12] it was 35.8 mg. Moreover, the Activity was 42.9% in experiment [13]; 2.04 mmol/L in experiment [14]; 38.6 U/L in [15]; 25.46% in experiment [20]; 54.493% in experiment [17]; 46.9 mg in experiment [18]. In experiment [19], this compound displayed an Activity of 1.6 mmol/L. Further, in experiment [16], the Ratio amounted to 0.585.
